Experimental findings from ChEMBL document CHEMBL2203231, “Nitric oxide donor doxorubicins accumulate into Doxorubicin-resistant human colon cancer cells inducing cytotoxicity” (ACS Med Chem Lett, 2011) are described below.

For series [1], the target named is T1, ATP-binding cassette sub-family C member 3 (Homo sapiens, UniProt O15438). Briefly: Inhibition of MRP3-mediated drug resistance in doxorubicin-resistant human HT-29 cells assessed as increase in doxorubicin accumulation at 5 umol/L co-administered with doxorubicin after 24 hrs by spectrofluorometric analysis. Type of series: cell-based. The settings on record: ht-29, 24 h, 5 µM.

Series [2] concerns the target ATP-dependent translocase ABCB1 (Homo sapiens, UniProt P08183). Briefly: Inhibition of P-gp in doxorubicin-resistant human HT-29 cells at 5 umol/L incubated for 24 hrs followed by compound wash out measured after 20 mins by Rhodamine 123 staining-based flow cytometry. Type of series: cell-based. To be noted: ht-29, 24 h, 5 µM. For orientation: A flow cytometer gives signals particle by particle.

The target in series [3] is T1, ATP-binding cassette sub-family C member 3. Briefly: Inhibition of MRP3-mediated drug resistance in doxorubicin-resistant human HT-29 cells assessed as increase in doxorubicin accumulation at 5 umol/L incubated for 24 hrs followed by compound wash out measured 24 hrs post doxorubicin administration by spectrofluorometric analysis. The class given is cell-based. To be noted: ht-29, 24 h, 5 µM.

For series [4] the target is unchanged. Briefly: Inhibition of MRP3-mediated drug resistance in doxorubicin-resistant human HT-29 cells assessed as increase in extracellular LDH level at 5 uM after 24 hrs by spectrofluorometric analysis. Type of series: cell-based. To be noted: ht-29, 24 h. An outline of the steps: (§1)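 HT29-dx cells were incubated for 24 h with 5 μM compound, alone or with 100 μM PTIO or 10 μL/mL packed red blood cells as NO scavengers. Readouts were intracellular drug content, extracellular LDH activity and nitrite in the culture supernatant. Measured in duplicate, n = 3.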

Series [5] shares this target. Briefly: Inhibition of MRP3-mediated drug resistance in doxorubicin-resistant human HT-29 cells assessed as increase in drug accumulation at 25 uM after 24 hrs by spectrofluorometric analysis. The class given is cell-based. The settings on record: ht-29, 24 h. An outline of the steps: (§2)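 HT29-dx cells in RPMI 1640 were incubated for 24 h with 0.5, 1, 2.5, 5 or 25 μM drug, then lysed. Intracellular drug was measured spectrofluorimetrically (excitation 475 nm, emission 553 nm). Data are means ± SD (n = 3) versus untreated cells.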

For series [6] the target is unchanged. Briefly: Inhibition of MRP3 in doxorubicin-resistant human HT-29 cells assessed as nitration of tyrosine residues at 5 uM after 24 hrs by Western blot analysis. The class given is cell-based. The settings on record: ht-29, 24 h. Put shortly:
(§3)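 HT29-dx cells were treated for 24 h with 5 μM compound and lysed. Whole lysate was immunoprecipitated with a polyclonal anti-nitrotyrosine antibody, then Western blotted with anti-P-gp or anti-MRP3 antibody. Total transporter levels were checked before immunoprecipitation, with GAPDH as loading control. Representative of three experiments.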
(Immunoblotting shows a protein as a band on a membrane.)

Series [7] has the same target. Briefly: Inhibition of MRP3-mediated drug resistance in doxorubicin-resistant human HT-29 cells assessed as increase in drug accumulation at 0.5 to 5 uM after 24 hrs by spectrofluorometric analysis. Type of series: cell-based. The settings on record: ht-29, 24 h. Put shortly:
as §2

Series [8] concerns HT-29. Briefly: Induction of nitrite production in doxorubicin-resistant human HT-29 cells at 5 uM after 1 to 24 hrs by Griess method. The class given is functional, cell-based. An outline of the steps: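 In a time-course run, HT29-dx cells were exposed to 5 μM compound. Nitrite in the medium was measured by the Griess reaction at times between 1 and 24 h.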
On the technique in general: The Griess reaction detects nitrite, a stable product of nitric oxide.

Series [9] has as its target T1, ATP-binding cassette sub-family C member 3. Briefly: Inhibition of MRP3-mediated drug resistance in doxorubicin-resistant human HT-29 cells assessed as increase in drug accumulation at 5 uM after 1 to 24 hrs by spectrofluorometric analysis. The class given is cell-based. The settings on record: ht-29, 5 µM. An outline of the steps: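 Time course in HT29-dx cells with 5 μM drug over 1–24 h. Intracellular content was read by spectrofluorimetry of cell lysates.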

The target is the same in series [10]. Briefly: Inhibition of MRP3-mediated drug resistance in doxorubicin-resistant human HT-29 cells assessed as increase in doxorubicin accumulation at 5 uM after 24 hrs by spectrofluorometric analysis in presence of nitric oxide scavenger PTIO and RBCs. The class given is cell-based. To be noted: ht-29, 24 h. Put shortly:
as §1

Series [11] has the same target. Briefly: Inhibition of MRP3-mediated drug resistance in doxorubicin-resistant human HT-29 cells assessed as increase in doxorubicin accumulation at 5 uM by spectrofluorometric analysis. The class given is cell-based. To be noted: ht-29, 5 µM, TDE = time-dependent effect.
Series [12] has the same target. Briefly: Inhibition of MRP3-mediated drug resistance in doxorubicin-resistant human HT-29 cells assessed as increase in extracellular LDH level at 5 uM after 24 hrs by spectrofluorometric analysis in presence of nitric oxide scavenger PTIO and RBCs. The class given is cell-based. The settings on record: ht-29, 24 h. An outline of the steps:
as §1

Series [13] relates to HT-29. Briefly: Induction of nitrite production in doxorubicin-resistant human HT-29 cells at 5 uM by Griess method. Type of series: functional, cell-based. The settings on record: TDE = time-dependent effect. An outline of the steps:
as §1

In series [14] the test system is HT-29. Briefly: Induction of nitrite production in doxorubicin-resistant human HT-29 cells after 24 hrs by Griess method. Type of series: functional, cell-based. Put shortly: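 HT29-dx cell monolayers were incubated for 24 h with 0.5, 1, 2.5, 5 or 25 μM compound. Nitrite in the culture medium was quantified by the Griess reaction. Data are means ± SD (n = 3) versus untreated cells.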

In series [15] the test system is HT-29. Briefly: Inhibition of P-gp in doxorubicin-resistant human HT-29 cells assessed as nitration of tyrosine residues at 5 uM after 24 hrs by Western blot analysis. The class given is cell-based. An outline of the steps: as §3
For series [16], the target named is T1, ATP-binding cassette sub-family C member 3. Briefly: Inhibition of MRP3-mediated drug resistance in doxorubicin-resistant human HT-29 cells assessed as increase in doxorubicin accumulation after 24 hrs by spectrofluorometric analysis. Type of series: cell-based. The settings on record: ht-29, 24 h.

Each structure is given as a SMILES string. Active and inactive are the calls of the source. The rule behind the calls is not given here.

T1 sequence (O15438 whole entry): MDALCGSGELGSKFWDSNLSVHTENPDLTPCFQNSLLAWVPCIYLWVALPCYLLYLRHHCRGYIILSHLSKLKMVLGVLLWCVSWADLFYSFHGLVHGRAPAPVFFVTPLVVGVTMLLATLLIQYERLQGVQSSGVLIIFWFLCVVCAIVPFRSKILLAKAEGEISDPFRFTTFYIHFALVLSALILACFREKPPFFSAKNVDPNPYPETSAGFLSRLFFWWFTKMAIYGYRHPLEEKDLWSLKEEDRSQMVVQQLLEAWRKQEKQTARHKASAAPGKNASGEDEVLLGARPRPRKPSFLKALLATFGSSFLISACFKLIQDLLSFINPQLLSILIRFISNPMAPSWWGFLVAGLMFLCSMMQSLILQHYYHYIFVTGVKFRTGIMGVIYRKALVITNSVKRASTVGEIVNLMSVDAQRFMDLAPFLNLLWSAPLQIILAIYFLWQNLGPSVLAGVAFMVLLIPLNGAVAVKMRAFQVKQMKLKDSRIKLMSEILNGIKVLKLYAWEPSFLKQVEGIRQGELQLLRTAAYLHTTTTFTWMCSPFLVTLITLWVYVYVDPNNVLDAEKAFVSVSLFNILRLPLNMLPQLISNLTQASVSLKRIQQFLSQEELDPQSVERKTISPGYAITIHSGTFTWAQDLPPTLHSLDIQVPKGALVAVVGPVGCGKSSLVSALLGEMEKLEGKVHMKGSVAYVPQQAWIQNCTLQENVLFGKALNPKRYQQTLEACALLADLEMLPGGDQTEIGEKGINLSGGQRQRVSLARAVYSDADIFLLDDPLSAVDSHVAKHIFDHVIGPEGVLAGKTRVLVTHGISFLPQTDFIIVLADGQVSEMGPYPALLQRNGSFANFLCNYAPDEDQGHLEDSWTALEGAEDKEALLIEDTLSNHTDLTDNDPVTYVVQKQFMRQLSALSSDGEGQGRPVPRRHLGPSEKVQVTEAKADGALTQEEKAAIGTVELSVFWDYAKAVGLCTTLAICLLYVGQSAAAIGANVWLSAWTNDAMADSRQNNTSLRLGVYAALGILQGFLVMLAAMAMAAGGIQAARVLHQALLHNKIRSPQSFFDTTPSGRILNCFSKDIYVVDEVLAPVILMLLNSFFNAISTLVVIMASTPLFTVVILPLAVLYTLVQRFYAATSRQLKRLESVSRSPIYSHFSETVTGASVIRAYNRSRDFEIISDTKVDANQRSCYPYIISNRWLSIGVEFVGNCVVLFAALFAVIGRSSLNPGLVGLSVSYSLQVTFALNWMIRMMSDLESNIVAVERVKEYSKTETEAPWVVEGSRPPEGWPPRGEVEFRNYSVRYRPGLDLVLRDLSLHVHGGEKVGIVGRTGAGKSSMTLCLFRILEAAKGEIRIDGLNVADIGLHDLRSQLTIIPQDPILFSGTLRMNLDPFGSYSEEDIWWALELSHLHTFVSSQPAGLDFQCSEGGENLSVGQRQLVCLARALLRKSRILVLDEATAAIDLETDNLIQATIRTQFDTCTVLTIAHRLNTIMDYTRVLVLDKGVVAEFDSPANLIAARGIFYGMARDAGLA
ATP-dependent translocase ABCB1, sequence (P08183 whole entry): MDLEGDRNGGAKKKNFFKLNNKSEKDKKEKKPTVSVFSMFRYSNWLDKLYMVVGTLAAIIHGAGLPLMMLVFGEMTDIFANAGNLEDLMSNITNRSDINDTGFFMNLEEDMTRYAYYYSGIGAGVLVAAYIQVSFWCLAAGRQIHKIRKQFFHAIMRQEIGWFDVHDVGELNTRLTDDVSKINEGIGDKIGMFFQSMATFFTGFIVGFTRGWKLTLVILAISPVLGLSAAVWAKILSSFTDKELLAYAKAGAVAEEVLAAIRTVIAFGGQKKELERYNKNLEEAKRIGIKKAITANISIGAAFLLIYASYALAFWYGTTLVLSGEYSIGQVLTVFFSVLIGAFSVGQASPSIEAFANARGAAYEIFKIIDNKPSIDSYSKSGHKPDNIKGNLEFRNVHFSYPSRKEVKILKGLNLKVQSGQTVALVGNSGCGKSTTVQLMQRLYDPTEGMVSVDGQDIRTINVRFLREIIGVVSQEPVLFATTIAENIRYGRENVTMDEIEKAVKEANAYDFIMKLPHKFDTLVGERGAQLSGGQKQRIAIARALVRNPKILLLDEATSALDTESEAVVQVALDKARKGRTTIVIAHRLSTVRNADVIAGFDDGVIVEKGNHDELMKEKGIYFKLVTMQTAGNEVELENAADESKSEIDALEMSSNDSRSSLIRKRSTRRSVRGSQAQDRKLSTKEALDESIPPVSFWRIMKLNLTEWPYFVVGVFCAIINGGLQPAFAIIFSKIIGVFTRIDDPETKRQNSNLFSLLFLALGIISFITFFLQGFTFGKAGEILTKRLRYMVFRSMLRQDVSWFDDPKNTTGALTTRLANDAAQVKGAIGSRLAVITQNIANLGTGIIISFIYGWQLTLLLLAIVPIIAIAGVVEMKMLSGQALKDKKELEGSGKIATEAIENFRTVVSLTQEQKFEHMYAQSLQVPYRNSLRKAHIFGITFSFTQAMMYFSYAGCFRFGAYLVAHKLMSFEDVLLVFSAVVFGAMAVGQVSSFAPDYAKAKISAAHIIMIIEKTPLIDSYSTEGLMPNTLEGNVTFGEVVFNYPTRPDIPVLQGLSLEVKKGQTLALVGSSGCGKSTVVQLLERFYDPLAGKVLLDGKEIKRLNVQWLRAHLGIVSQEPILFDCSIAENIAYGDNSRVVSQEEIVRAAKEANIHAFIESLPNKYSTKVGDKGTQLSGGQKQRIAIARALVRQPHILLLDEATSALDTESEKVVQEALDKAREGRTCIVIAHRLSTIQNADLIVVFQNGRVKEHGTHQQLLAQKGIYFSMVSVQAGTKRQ

`O=C(O)CCOc1no[n+]([O-])c1S(=O)(=O)c1ccccc1`: the “inhibition (INH)” value in [1] is listed as “Active”; in series [2] it was “Not Active”; in [3], “Active”; in series [4], “Not Active”.
As for `COC(=O)c1ccc(CC(CO[N+](=O)[O-])O[N+](=O)[O-])cc1` (stereo not drawn), the “inhibition (INH)” value in series [4] was “Not Active”.
In the case of `COC(=O)CCOc1no[n+]([O-])c1S(=O)(=O)c1ccccc1`, the “inhibition (INH)” value in [1] is “Active”; in series [2], “Not Active”; in series [3] it was “Active”; in series [4] it was “Not Active”.
As for `COc1cccc2c1C(=O)c1c(O)c3c(c(O)c1C2=O)C[C@@](O)(C(=O)CO)C[C@@H]3O[C@H]1C[C@H](N)[C@H](O)[C@H](C)O1` [DOXORUBICIN], the “inhibition (INH)” value in [5] was “Active”; in [6], “Not Active”; in series [7], “Not Active”; in series [9] it was “Not Active”. Also, in the series with HT-29 [8], the result was inactive.
Consider `COc1cccc2c1C(=O)c1c(O)c3c(c(O)c1C2=O)C[C@@](O)(C(=O)COC(=O)c1ccc(CC(CO[N+](=O)[O-])O[N+](=O)[O-])cc1)C[C@@H]3O[C@H]1C[C@H](N)[C@H](O)[C@H](C)O1.Cl` (stereo partly drawn), for which the “inhibition (INH)” value in series [10] is given as “Not Active”; in [6], “Active”; in [11] it was “tde”; in series [12], “Not Active”; in series [4] it was “Active”; in series [16] it was “Dose-dependent effect”. Besides, the values for the Activity entry in the series with HT-29 [13] and in the series on HT-29 [14] were “tde” and “Dose-dependent effect”, respectively. Also, the inhibition result with HT-29 [15] is “inactive”.
On to `COc1cccc2c1C(=O)c1c(O)c3c(c(O)c1C2=O)C[C@@](O)(C(=O)COC(=O)CCOc1no[n+]([O-])c1S(=O)(=O)c1ccccc1)C[C@@H]3O[C@H]1C[C@H](N)[C@H](O)[C@H](C)O1.Cl`, for which the “inhibition (INH)” value is “Not Active” in [10]; “Active” in series [6]; “tde” in series [11]; “Not Active” in series [12]; “Active” in [4]; “Dose-dependent effect” in [16]. In addition, the figures for the Activity result with HT-29 [13] and with HT-29 [14] were “tde” and “Dose-dependent effect”, respectively. The inhibition entry in the series with HT-29 [15] is “inactive”.
Consider `O=C(O)c1ccc(CC(CO[N+](=O)[O-])O[N+](=O)[O-])cc1` (stereo not drawn), for which the “inhibition (INH)” value in [4] was “Not Active”.
